Holding throughout (format): functional
For assay [1], the species on record is Cavia porcellus. Briefly: Inhibitory concentration of compound was measured in muscle of the guinea pig ileum. The settings on record: Muscle tissue. The method in brief: (§1)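 Electrically stimulated longitudinal muscle of guinea pig ileum; agonist IC50 for inhibition of the twitch, with potency expressed relative to a control morphine IC50 run in the same preparation.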

Assay [2] in a line: Ratio of IC50 of ethylketazocine (EK) in the presence of compound to IC50 of ethylketazocine in the absence of compound. The gist of the method:
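Guinea pig ileum longitudinal muscle, electrically stimulated; the kappa agonist ethylketazocine (EK) was run with and without the test antagonist, given at 20 nM or 2 nM depending on the compound. The IC50 ratio is EK IC50 with antagonist over EK IC50 alone.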

The species named for assay [3] is Cavia porcellus. Briefly: The agonist potency of compound was determined relative to control morphine IC50. The method in brief:
as §1

Assay [4] is filed under the species Cavia porcellus. Nature of the assay: Inhibitory concentration of morphine was measured in muscle of the guinea pig ileum. The conditions noted are these: Muscle tissue. The gist of the method:
as §1

pIC50: −log10 of the molar value.

As usually defined, the pIC50 is −log10 of the IC50, conventionally taken in molar units.

Regarding `NCCOCCOCCN[C@@H]1CC[C@@]2(O)C3Cc4ccc(O)c5c4C2(CCN3CC2CC2)[C@H]1O5` (some centres not stated), the results for the pIC50 in assay [1] and in assay [4] were 7.68 and 6.91, respectively. In addition, the IC50 ratio in assay [2] is 1.1. The compound further came in with a Relative potency in assay [3] of 5.8.

`Oc1ccc2c3c1O[C@H]1[C@H](NCCOCCOCCNCc4ccccc4)CC[C@@]4(O)C(C2)N(CC2CC2)CCC314` (some centres not stated): the results for the pIC50 in assay [1] and in assay [4] were 6.69 and 6.97, respectively. For the same compound, in assay [2], the IC50 ratio came out at 3.1. Also, in assay [3], the Relative potency is given as 5.2.

For `N=C(N)NCCOCCOCCN[C@@H]1CC[C@@]2(O)C3Cc4ccc(O)c5c4C2(CCN3CC2CC2)[C@H]1O5.O=S(=O)(O)O` (some centres not stated), the pIC50 is 7.94 in assay [1] and 6.98 in assay [4]. In addition, the IC50 ratio in assay [2] was 1. Besides, the Relative potency in assay [3] is 9.1.

The record behind these values is ChEMBL document CHEMBL1123510, “Investigation of the structural requirements for the kappa-selective opioid receptor antagonist, 6 beta,6 beta'-[ethylenebis(oxyethyleneimino)]bis[17-(cyclopropylmethyl)- 4,5 alpha-epoxymorphinan-3,14-diol] (TENA)” (J Med Chem, 1986).
